Experiments:
Format in all cases: biochemical
HDAC8 = target: T1, HDAC8 (Homo sapiens, UniProt Q9BY41); test: HDACs selectivity assay
T1 sequence (Q9BY41 1-377): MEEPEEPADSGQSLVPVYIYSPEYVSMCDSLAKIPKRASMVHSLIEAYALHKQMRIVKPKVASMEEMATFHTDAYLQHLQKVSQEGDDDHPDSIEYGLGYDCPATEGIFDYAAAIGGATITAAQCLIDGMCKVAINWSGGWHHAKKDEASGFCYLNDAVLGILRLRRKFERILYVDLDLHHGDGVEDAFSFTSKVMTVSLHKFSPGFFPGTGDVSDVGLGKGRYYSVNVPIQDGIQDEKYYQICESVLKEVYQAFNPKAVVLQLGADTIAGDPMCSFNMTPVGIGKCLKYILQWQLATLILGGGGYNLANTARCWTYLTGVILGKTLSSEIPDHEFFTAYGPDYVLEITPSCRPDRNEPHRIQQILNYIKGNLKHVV
Method in brief: (§1)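 Enzyme selectivity panel was run by an outside contract lab to its standard assay protocols. IC50 values came from dose–response fitting of the data points. Each experiment was done independently at least three times.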

SIRT6 = SIRT6 (Homo sapiens, UniProt Q8N6T7); test: Fluor de Lys
SIRT6, sequence (Q8N6T7 whole entry): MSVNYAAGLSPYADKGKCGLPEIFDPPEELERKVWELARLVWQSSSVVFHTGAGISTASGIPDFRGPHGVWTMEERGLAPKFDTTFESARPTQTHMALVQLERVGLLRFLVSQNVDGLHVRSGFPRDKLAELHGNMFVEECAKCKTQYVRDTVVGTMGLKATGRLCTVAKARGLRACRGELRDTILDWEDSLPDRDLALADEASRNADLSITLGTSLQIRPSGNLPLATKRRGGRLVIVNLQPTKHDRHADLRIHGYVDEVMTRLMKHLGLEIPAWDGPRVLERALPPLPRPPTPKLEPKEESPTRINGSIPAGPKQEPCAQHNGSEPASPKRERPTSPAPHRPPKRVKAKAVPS
Method in brief: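 Recombinant SIRT6 was expressed in E. coli BL21 in LB with 100 μg/mL ampicillin at 37 °C. Expression was induced with 0.5 mmol/L IPTG at OD600 0.8, then grown 18 h at 16 °C and purified by an earlier method.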

HDAC11 = target: T2, HDAC11 (Homo sapiens, UniProt Q96DB2); test: HDACs selectivity assay
T2 sequence (Q96DB2 1-347): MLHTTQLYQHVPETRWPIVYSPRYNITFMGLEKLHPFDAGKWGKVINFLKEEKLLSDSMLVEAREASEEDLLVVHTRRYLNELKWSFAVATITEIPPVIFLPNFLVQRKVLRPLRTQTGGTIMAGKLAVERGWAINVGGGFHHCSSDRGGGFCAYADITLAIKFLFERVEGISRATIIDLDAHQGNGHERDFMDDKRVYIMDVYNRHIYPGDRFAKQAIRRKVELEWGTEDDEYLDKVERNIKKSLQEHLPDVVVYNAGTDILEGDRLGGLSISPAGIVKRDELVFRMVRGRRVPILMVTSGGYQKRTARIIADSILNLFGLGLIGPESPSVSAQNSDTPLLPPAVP
Method in brief: as §1

HDAC6 = target: T3, HDAC6 (Homo sapiens, UniProt Q9UBN7); test: HDACs selectivity assay
T3 sequence (Q9UBN7 1-1215): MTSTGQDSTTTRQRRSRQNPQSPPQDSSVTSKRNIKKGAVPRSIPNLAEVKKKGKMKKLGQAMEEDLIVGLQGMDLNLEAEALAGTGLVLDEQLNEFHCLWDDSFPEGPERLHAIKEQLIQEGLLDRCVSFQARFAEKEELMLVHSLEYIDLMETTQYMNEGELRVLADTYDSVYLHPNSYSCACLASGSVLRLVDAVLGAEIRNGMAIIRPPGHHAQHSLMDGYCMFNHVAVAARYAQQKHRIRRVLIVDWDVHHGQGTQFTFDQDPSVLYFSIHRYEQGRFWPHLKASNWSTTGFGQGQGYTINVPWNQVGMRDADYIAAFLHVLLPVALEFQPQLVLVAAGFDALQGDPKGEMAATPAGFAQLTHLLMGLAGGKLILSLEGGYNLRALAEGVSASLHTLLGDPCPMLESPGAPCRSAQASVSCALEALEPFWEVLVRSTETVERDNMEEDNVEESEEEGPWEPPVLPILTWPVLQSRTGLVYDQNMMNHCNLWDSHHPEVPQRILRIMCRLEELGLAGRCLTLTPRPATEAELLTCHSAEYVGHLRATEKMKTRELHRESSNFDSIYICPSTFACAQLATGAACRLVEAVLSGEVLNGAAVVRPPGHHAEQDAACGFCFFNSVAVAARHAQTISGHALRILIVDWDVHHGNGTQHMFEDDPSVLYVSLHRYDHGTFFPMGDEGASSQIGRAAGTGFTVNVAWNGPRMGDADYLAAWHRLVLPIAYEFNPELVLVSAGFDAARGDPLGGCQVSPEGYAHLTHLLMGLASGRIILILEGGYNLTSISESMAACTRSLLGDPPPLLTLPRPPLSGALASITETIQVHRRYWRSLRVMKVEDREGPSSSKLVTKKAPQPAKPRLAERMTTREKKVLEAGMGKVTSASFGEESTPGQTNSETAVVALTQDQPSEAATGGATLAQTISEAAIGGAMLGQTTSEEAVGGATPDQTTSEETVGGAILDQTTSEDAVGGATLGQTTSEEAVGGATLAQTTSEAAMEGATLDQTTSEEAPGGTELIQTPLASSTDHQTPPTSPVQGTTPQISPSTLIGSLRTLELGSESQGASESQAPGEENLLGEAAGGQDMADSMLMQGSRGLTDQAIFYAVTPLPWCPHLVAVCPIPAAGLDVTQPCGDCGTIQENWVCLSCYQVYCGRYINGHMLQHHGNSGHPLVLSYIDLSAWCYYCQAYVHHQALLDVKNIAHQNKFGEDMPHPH
Method in brief: as §1

SIRT1 = target: T4, SIRT1 (Homo sapiens, UniProt Q96EB6); test: HDACs selectivity assay
T4 sequence (Q96EB6 1-747): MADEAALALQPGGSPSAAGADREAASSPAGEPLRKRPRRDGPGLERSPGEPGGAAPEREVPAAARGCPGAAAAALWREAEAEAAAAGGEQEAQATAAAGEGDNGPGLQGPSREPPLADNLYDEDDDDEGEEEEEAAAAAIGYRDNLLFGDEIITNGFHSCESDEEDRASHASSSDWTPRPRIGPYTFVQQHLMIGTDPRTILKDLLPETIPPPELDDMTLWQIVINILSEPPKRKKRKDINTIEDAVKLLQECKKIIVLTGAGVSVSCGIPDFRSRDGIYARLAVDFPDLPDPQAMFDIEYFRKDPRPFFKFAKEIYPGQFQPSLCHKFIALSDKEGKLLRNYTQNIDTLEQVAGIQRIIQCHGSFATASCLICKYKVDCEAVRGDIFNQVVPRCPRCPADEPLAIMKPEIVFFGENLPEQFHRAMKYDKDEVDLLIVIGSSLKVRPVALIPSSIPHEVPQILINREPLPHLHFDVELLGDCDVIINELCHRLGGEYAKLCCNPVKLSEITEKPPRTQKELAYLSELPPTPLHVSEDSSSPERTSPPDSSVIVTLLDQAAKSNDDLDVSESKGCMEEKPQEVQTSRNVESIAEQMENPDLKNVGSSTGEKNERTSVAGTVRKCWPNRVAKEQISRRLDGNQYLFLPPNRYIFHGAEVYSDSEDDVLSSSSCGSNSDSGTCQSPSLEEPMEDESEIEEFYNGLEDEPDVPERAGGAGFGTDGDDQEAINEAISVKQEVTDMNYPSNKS
Method in brief: as §1

IC50 (HDAC8): > 100 µM
IC50 (SIRT6): 2.33 ± 0.17 µM
inhibition ratio at 50 μmol/L (SIRT6; FDL assay, substrate Ac-RHKK-Ac-AMC, 50 μmol/L compound): 85.3%
Effect (SIRT6; SIRT6 (Table 2)): Inhibition
IC50 (HDAC11): > 100 µM
IC50 (HDAC6): > 100 µM
IC50 (SIRT1): > 100 µM
SMILES: Nc1nonc1-n1cc(C(=O)N/N=C/c2cc(Cl)cc(C(F)(F)F)c2)nn1 [JYQ-42]

Reference: PMC8897208 (Acta Pharmaceutica Sinica. B, 2021)
